Source: ChEMBL document CHEMBL1811868, “Structure-activity relationship of 2-hydroxy-2-aryl-2,3-dihydro-imidazo[1,2-a]pyrimidinium salts and 2N-substituted 4(5)-aryl-2-amino-1H-imidazoles as inhibitors of biofilm formation by Salmonella Typhimurium and Pseudomonas aeruginosa” (Bioorg Med Chem, 2011)
Activity calls are given as the source filed them. Unless noted, the rule behind the calls is not given here.

Tests used:
Assay type in all cases: functional, organism-based
Pseudomonas aeruginosa [1] = experiment: Antimicrobial activity against Pseudomonas aeruginosa PA14 assessed as inhibition of planktonic cell growth at 10 uM after 24 hrs by […]
Method in brief: (§1)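 Planktonic growth was followed by Bioscreen growth curves, not by crystal violet. Overnight cultures were diluted 1:200 in TSB 1/20 and received compound serially diluted in DMSO or EtOH, in triplicate, with solvent controls. Plates were shaken at 25 °C for at least 24 h, reading A600 every 15 min.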

Pseudomonas aeruginosa [2] = experiment: Antimicrobial activity against Pseudomonas aeruginosa PA14 assessed as inhibition of planktonic cell growth at 40 uM after 24 hrs by […]; method in brief: as §1
Pseudomonas aeruginosa [3] = experiment: Antimicrobial activity against Pseudomonas aeruginosa PA14 assessed as inhibition of planktonic cell growth at IC50 after 24 hrs by […]; method in brief: as §1
Salmonella typhimurium [4] = experiment: Antimicrobial activity against Salmonella Typhimurium ATCC 14028 assessed as inhibition of planktonic cell growth at IC50 after 24 hrs by […]; conditions: Salmonella enterica subsp. enterica serovar Typhimurium; method in brief: as §1
Salmonella typhimurium [5] = experiment: Antimicrobial activity against Salmonella Typhimurium ATCC 14028 assessed as inhibition of planktonic cell growth at 200 uM after 24 hrs by […]; conditions: Salmonella enterica subsp. enterica serovar Typhimurium; method in brief: as §1
Salmonella typhimurium [6] = experiment: Antimicrobial activity against Salmonella Typhimurium ATCC 14028 assessed as inhibition of planktonic cell growth at 150 uM after 24 hrs by […]; conditions: Salmonella enterica subsp. enterica serovar Typhimurium; method in brief: as §1
Pseudomonas aeruginosa [7] = experiment: Antimicrobial activity against Pseudomonas aeruginosa PA14 assessed as inhibition of planktonic cell growth at 80 uM after 24 hrs by […]; method in brief: as §1
Pseudomonas aeruginosa [8] = experiment: Antimicrobial activity against Pseudomonas aeruginosa PA14 assessed as inhibition of planktonic cell growth at 100 uM after 24 hrs by […]; method in brief: as §1
Salmonella typhimurium [9] = experiment: Antimicrobial activity against Salmonella Typhimurium ATCC 14028 assessed as inhibition of planktonic cell growth at 40 uM after 24 hrs by […]; conditions: Salmonella enterica subsp. enterica serovar Typhimurium; method in brief: as §1

Row | Structure (SMILES) | growth inhibition (GI) (Pseudomonas aeruginosa [1]) | growth inhibition (GI) (Pseudomonas aeruginosa [2]) | growth inhibition (GI) (Pseudomonas aeruginosa [3]) | growth inhibition (GI) (Salmonella typhimurium [4]) | growth inhibition (GI) (Salmonella typhimurium [5]) | growth inhibition (GI) (Salmonella typhimurium [6]) | growth inhibition (GI) (Pseudomonas aeruginosa [7]) | growth inhibition (GI) (Pseudomonas aeruginosa [8]) | growth inhibition (GI) (Salmonella typhimurium [9])
1 | Nc1ncc(-c2ccc(Br)cc2)[nH]1 | inactive | Active | inactive |  |  |  |  |  | 
2 | Nc1ncc(-c2ccc(F)cc2)[nH]1 |  | inactive | inactive | inactive | inactive |  |  |  | 
3 | Nc1ncc(-c2ccccc2)[nH]1 |  |  | inactive | inactive |  | inactive | inactive |  | 
4 | Nc1ncc(-c2ccc([N+](=O)[O-])cc2)[nH]1 |  | inactive | inactive | inactive |  |  |  | Active | Active
